# Source: PubChem (The Scripps Research Institute Molecular Screening Center)
# TRPML3 ag: agonists of human TRPML3 channel; Q8TDD5; HEK293 TRPML3-YFP, Fluo-8 calcium fluorescence; 100% = the carbachol control signal; activation, % at 3 µM; actives 0.29% (n = 220,000); AID 1448;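 active means activation above its plate's cutoff, the mean activation of the plate's test wells plus 3 SD, cut at about 12% in these data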;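 further: 0% = DMSO only wells and 100% = carbachol wells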
# Target sequence (Q8TDD5 whole entry, looked up): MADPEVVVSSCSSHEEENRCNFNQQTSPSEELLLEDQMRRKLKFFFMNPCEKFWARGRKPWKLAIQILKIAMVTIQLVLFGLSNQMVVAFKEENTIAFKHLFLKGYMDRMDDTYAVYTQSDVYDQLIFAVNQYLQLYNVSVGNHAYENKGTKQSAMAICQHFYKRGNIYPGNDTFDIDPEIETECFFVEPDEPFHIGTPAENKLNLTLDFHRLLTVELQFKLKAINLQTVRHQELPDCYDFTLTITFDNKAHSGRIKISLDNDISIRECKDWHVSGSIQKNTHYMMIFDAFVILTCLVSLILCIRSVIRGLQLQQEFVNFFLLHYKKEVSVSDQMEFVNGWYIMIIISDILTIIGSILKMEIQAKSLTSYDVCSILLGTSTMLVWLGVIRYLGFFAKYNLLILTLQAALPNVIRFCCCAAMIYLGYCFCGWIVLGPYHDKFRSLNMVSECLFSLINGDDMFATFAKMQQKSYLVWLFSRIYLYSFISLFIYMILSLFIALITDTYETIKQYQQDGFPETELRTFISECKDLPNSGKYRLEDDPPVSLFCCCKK
#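 Test system: HEK293 cells stably carrying human TRPML3-YFP; Doses: single dose, 3 µM final nominal compound, 0.3% DMSO final; Schedule: dye loading 1 h 37 °C then 30 min ambient, 125 s read; Technique: Fluo-8 calcium fluorescence; Benchmarks: high control carbachol 87 µM, low control DMSO.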
# OXTR potentiator: potentiates the human oxytocin receptor response | P30559 | CHO-OTR cells, Fluo-8 calcium fluorescence, potentiator mode; 0% = oxytocin EC15, 100% = EC100 | activation, % at 3 µM | actives 0.061% (n = 320,000);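 active means activation above that plate's cutoff, the mean activation of tested compounds plus 3 SD, cut at about 6.6% in these data, passing the limit was not always enough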;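 further: 100% uses oxytocin at 75 nM as the full agonist control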
#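 Assay system: CHO cell line stably expressing human OTR. Reagent: EC15 oxytocin agonist. Dosing: single dose, 3.0 µM nominal final compound concentration. Timing: compound 6 min at room temperature before oxytocin, 100 s read. Signal: kinetic Fluo-8 calcium fluorescence. Controls: oxytocin EC15 low and EC100 high.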
# V1aR counter: counter-screen for oxytocin receptor agonists: human V1a receptor agonists; P37288; CHO-V1R cells, Fluo-8 calcium fluorescence, agonist mode; 0% DMSO, 100% 3 nM vasopressin; activation, % at 3 µM; actives 0.25% (n = 320,000); AID 2797;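 active means activation above the mean activation of all tested compounds plus 3 SD, per screening run, cut at about 20% in these data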;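 further: signal is peak over basal fluorescence ratio across a 100 second FLIPR read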
# OXTR ag: agonists of human oxytocin receptor. P30559. CHO-OTR cells, Fluo-8 calcium fluorescence; normalized: DMSO 0%, oxytocin 100%. activation, % at 3 µM. actives 0.32% (n = 320,000);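 active means activation above the mean of all tested compounds plus 3 SD, cutoff set per screening run, cut at about 20% in these data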;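 further: peak over basal fluorescence ratio from a 100 s FLIPR kinetic read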
# TRPN1 ag: zebrafish TRPN1 (NompC) channel agonism; actives 0.18% (n = 220,000); activation, % at 3 µM; HEK293 zebrafish TRPN1-YFP, Fluo-8 calcium fluorescence; 100% = response to 87 µM carbachol; AID 1424;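 active means activation above its plate's cutoff, the mean activation of test wells on that plate plus 3 SD, cut at about 19% in these data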;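 further: 0% = DMSO alone and 100% = 87 µM carbachol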
#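 Material – zebrafish TRPN1-YFP in HEK293 cells · Doses – 3 µM single point · Schedule – dye 1 h 37 °C plus 30 min RT · Signal – Fluo-8 calcium fluorescence, excitation 470-495 nm, emission 515-575 nm · Read-out – % activation versus carbachol response · Control set – carbachol high, DMSO low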
# Active calls of the source: *; · = no result given; + = active, no number. A selection: hits, their analogues and other compounds. The true share with any hit is near 0.55%.
SMILES,TRPML3 ag,OXTR potentiator,V1aR counter,OXTR ag,TRPN1 ag
C=CCN1C(c2cccc(C(F)(F)F)c2)=CS/C1=C(/C#N)c1nnc(N2CCOCC2)n1-c1ccccc1,61*,-7,0,-2,22*
CC[n+]1c(/C=C2\Sc3ccccc3N2C)ccc2cccc(C)c21,18*,·,·,·,42*
COC(=O)c1ccccc1-c1c2ccc(=N)cc-2oc2cc(N)ccc12,·,-12,+,+,·
Cc1c(NC(=S)NC(=O)Cc2ccccc2)cccc1C(=O)O,1,-4,0,0,1
Cc1ccccc1C(=O)NNC(=S)NC(=O)c1ccc(Cl)cc1Cl,57*,-14,85*,73*,72*
CC1=Nc2ccccc2/C1=C/c1sc(=N)n(-c2nccs2)c1O,8,-11,26*,23*,16
CCCCNC(=O)CCn1c(=O)c2ccccc2n(Cc2ccc(Cl)cc2)c1=O,1,15*,2,0,1
O=C(COC(=O)CCC1CCCC1)Nc1ccc(F)cc1,·,-2,1,-2,·
Cc1cc(/C=C2/C(=N)N3C(=NC2=O)SN=C3S(C)(=O)=O)c(C)n1-c1ccc(F)cc1,0,-13,2,2,1
Cc1ccc(NS(=O)(=O)c2ccc(C(=O)N3CCCCCCC3)cc2)cc1,·,-14,15,8,·
O=C(NCc1ccccc1C(F)(F)F)c1cccc2c1C(=O)c1ccc(N3CCCCC3)cc1S2(=O)=O,·,-11,25*,24*,·
CC(C)(C)c1ccc(NC(=O)C2=CC=CN3CCS(=O)(=O)N=C23)cc1,·,-9,2,4,·
CC1=NN2C(=N)/C(=C\c3cc(C)n(-c4ccccc4)c3C)C(=O)N=C2S1,1,-11,0,0,1
CC1(C)CC[C@]2(C(=O)O)CC[C@]3(C)C(=CC[C@@H]4[C@@]5(C)CC[C@H](O[C@@H]6O[C@H](C(=O)O)[C@@H](O)[C@H](O[C@@H]7OC[C@H](O)[C@H](O)[C@H]7O)[C@H]6O)C(C)(C)[C@@H]5CC[C@]43C)[C@@H]2C1,·,-13,108*,56*,·
CC1CCN(C(=O)C2CCC(=O)N(Cc3ccc(Cl)cc3)C2)CC1 (stereo not given),·,-11,0,-1,·
C[C@@]12C(=O)Nc3cc(F)c(F)cc3C(=O)N1[C@H]1c3cc(Cl)ccc3OC[C@@H]1[C@@H]2c1ccccc1,·,-6,2,1,·
CCC(C)Oc1nc(C)cc(C)c1S(=O)(=O)c1ccccc1C (stereo not given),42*,-12,-1,-2,-1
CC1(c2ccc(OC(F)F)cc2)NC(=O)N(CC(=O)Nc2cccnc2Cl)C1=O (stereo not given),·,-22,48*,60*,·
COc1cccc(NC(=S)NC(=O)Cc2ccc(Cl)cc2)c1,·,-19,31*,25*,·
COc1nccnc1NS(=O)(=O)c1ccc(N=Cc2c(C)[nH]n(-c3ccc(Cl)cc3)c2=O)cc1,0,-5,0,0,1
O=C(O)c1ccccc1C(=O)NC1CCN(c2nccc(C(F)(F)F)n2)CC1,·,-3,1,2,·
CCCCNC(=S)Nc1ccc([N+](=O)[O-])cc1,11,-16,8,10,21*
COc1ccc(OC)c(CCNC(=O)CN2C(=O)COc3ccc(S(=O)(=O)N4CCOCC4)cc32)c1,·,-8,-1,-1,·
Cc1ccc(C(=O)NNC(=S)NC(=O)c2ccc(Cl)cc2)cc1,83*,-13,81*,91*,143*
CCOC(=O)Cc1csc(NC(=O)COc2ccc(N(C)S(=O)(=O)c3ccc(C)cc3)cc2)n1,5,-25,5,5,3
SMILES,TRPML3 ag,OXTR potentiator,V1aR counter,OXTR ag,TRPN1 ag
CCOc1cc(NC(=S)Nc2ccccc2)c(OCC)cc1NC(=O)c1ccccc1,77*,-8,-1,-2,0
CC(=O)NNC(=S)NC(=O)c1ccc(C)cc1,0,-5,1,-1,0
CCCN(CC(=O)Nc1ccccc1OC)C(=O)c1cc(-c2ccccc2)nn1-c1ccccc1,·,-7,-1,-1,·
COc1ccccc1NC(=S)NC(=O)Cc1ccc(Cl)cc1,·,-20,33*,22*,·
CCOC(=O)/C(=C/C=C1\Sc2ccccc2N1CC)C(C)=O,23*,-17,49*,46*,51*
O=C(NC(=S)NCCc1ccccn1)c1ccccc1,0,0,0,0,2
c1ccc2c(c1)[nH]c1c3ccccc3sc21,1,-5,-1,0,2
Cc1ccc(N2C(=O)c3ccc(C(=O)N4CCN(c5ccc(C)c(C)c5)CC4)cc3C2=O)cc1,1,-3,0,0,-1
O=C(NCc1ccc(F)cc1)c1cccc2c1C(=O)c1ccc(N3CCC(Cc4ccccc4)CC3)cc1S2(=O)=O,·,-12,27*,20*,·
CCN1/C(=C/c2ccc3cc(C)ccc3[n+]2CC)Sc2cc(C)c(C)cc21,20*,·,·,·,49*
Cc1ccc(N2C(=O)c3ccc(C(=O)N4CCN(Cc5ccccc5)CC4)cc3C2=O)cc1,3,-10,40*,30*,9
CC(=O)Nc1sc2c(c1-c1nc3ccccc3s1)CCN(C(C)C)C2,9,-3,1,1,24*
CN1[C@@H]2CC[C@H]1CC(OC(=O)[C@H](CO)c1ccccc1)C2 (stereo not given in full),·,-13,0,-1,·
N#C/C(=C/c1ccncc1)c1nc2ccccc2s1,19*,-6,55*,27*,34*
COc1ccc(N2CCN(C(=O)CSc3nnc(NC(=O)C4CC4)s3)CC2)cc1,2,-4,-1,-1,1
COc1ccccc1CNC(=O)[C@@H](NC(=O)C1CCN(C(=O)[C@@H]2CCCN2)CC1)C(C)C,·,-2,0,1,·
N#CC(C#N)=C(Nc1ccc(F)cc1)SCc1cccc(Br)c1,21*,-10,6,16,25*
Cc1cc(C)c(O)c(NC(=S)NC(=O)Cc2ccccc2)c1,·,-20,29*,31*,·
Cc1ccc(C(=O)Nc2cccc(NC(=O)CN3CCCCC3)c2)cc1,·,0,-1,-1,·
CCc1ccc(NC(=O)C(C)OC(=O)/C=C/c2ccc(O)c(OC)c2)cc1 (stereo not given),·,-11,34*,45*,·
Cc1cc(=O)c2cccc(Br)c2[nH]1,1,-6,1,1,1
Cn1c(N)c(-c2ccccc2)c2ccc([N+](=O)[O-])cc2c1=O,·,-17,51*,46*,·
COc1cc(OC)cc(-c2oc3cccnc3c2C#CCCO)c1,·,-3,-1,-1,·
CC1CCN(c2ccc3c(c2)S(=O)(=O)c2cccc(C(=O)NCc4ccc(F)cc4)c2C3=O)CC1,·,-2,4,5,·
COc1ccc(CC(=O)NC(=S)Nc2cccc(C)c2)cc1,·,-20,27*,26*,·
CCc1cccc(CN2CCC(CNC(=O)Nc3ccc(Cl)cc3)CC2)c1,2,-12,4,7,3
